ARFGAP1 inhibitor: inhibitors of rat ARFGAP1 GAP activity, primary screen, biochemical, fluorescence polarization, GDP tracer | ADP-ribosylation factor GTPase-activating protein 1 (Rattus norvegicus), Q62848 | Arfgap1-stimulated ARF1 GTP hydrolysis, GDP FP detection | inhibition, % at 16.5 µM | actives 0.26% (n = 360,000) | AID 651572, 2012;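 active means inhibition above a per-plate limit, mean inhibition of low control wells plus 3 SD, cut at about 25% in these data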;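 further: 0% = DMSO wells with enzyme and 100% = wells lacking Arfgap1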
Target sequence (Q62848 1-136 limits assumed): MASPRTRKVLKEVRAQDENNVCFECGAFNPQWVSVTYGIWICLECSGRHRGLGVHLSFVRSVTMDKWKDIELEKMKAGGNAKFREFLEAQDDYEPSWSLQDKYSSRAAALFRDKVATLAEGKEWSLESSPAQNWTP
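Material: rat Arfgap1 GAP domain (His6, aa 1-136), purified enzyme. Also added: human ARF1(Δ1-17)-GTP substrate. Compound dosing: 16.5 µM single point, 1.26% DMSO. Timing: enzyme reaction 120 min at 25 °C after 20 min preincubation. Signal: GDP detection by fluorescence polarization. Read-out basis: percent inhibition of GAP-stimulated GDP formation, scaled between DMSO and no-Arfgap1 medians.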
ASAP1 inh: inhibitors of human ASAP1 ArfGAP activity, primary screen, biochemical, fluorescence polarization | ASAP1-stimulated ARF1 GTP hydrolysis, GDP FP detection | AID 624377, 2012 | inhibition, % at 16.5 µM | actives 0.19% (n = 360,000) | Arf-GAP with SH3 domain, ANK repeat and PH domain-containing protein 1 (Homo sapiens), …; in the data active means inhibition above about 25%;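 further: 0% = vehicle with enzyme and substrate and 100% = no enzyme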
Target sequence (Q9ULH1 325-724 limits assumed): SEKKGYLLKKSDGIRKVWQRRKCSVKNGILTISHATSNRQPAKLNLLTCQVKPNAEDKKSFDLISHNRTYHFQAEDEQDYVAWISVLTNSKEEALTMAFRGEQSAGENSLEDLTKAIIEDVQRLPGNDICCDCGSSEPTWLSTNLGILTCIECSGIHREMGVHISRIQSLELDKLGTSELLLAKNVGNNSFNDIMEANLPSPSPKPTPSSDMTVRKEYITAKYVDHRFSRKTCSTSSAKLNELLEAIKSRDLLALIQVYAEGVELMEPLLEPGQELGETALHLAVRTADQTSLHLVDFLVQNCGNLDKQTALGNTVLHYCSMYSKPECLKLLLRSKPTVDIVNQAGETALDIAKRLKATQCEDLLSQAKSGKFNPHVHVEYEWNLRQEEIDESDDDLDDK
HGIII-sPLA2 inh: human group III sPLA2 inhibitors, primary screen, biochemical, QFRET, BODIPY PC-A2 liposome substrate; inhibition, % at 12.2 µM; QFRET BODIPY PC-A2 liposome hydrolysis, fluorescence; actives 0.56% (n = 370,000); AID 743126, 2013; Group 3 secretory phospholipase A2 (Homo sapiens), Q9NZ20;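 active means inhibition above mean plus 3 SD of compounds lying within the high and low control bounds, cut at about 19% in these data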;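 further: 0% = median of test compound wells and 100% = no enzyme DMSO wells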
bovine MsrA act: bovine MsrA enzyme activators, primary screen, biochemical, absorbance, HTS | Methionine sulfoxide reductase A (Bos taurus) | AID 602163, 2012 | purified bovine MsrA, absorbance read-out | activation, % at 10.6 µM | actives 0.3% (n = 360,000); in the data active means activation above about 7.5%;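 further: 0% = vehicle and 100% = reference activator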
MsrA inh: bovine MsrA enzyme inhibitors, primary screen, biochemical, absorbance, HTS | Methionine sulfoxide reductase A (Bos taurus) | purified bovine MsrA, absorbance read-out | inhibition, % at 15.5 µM | actives 0.75% (n = 360,000); in the data active means inhibition above about 4.5%;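 further: 0% = vehicle wells with enzyme and 100% = reference inhibitor wells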
NR1D1 modulator: modulators of Rev-erb alpha DNA binding, primary screen, biochemical, FITC-DNA, fluorescence polarization, uHTS; Nuclear receptor subfamily 1 group D member 1 (Homo sapiens), P20393; Rev-erbα–FITC-DNA binding, 90 min; activity, % at 10 µM; actives 0.79% (n = 370,000); AID 1259318, 2017;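 active means activity above about 14%, limit read from the data; passing the limit was not always enough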;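 further: 0% = DMSO wells with 35 nM protein and 100% = DMSO wells with 750 nM protein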
sPLA2 confirm: human group III sPLA2 inhibitors, confirmation, biochemical, QFRET, triplicate. inhibition, % at 12.2 µM. recombinant hGIII-sPLA2, BODIPY PC-A2 QFRET fluorescence. actives 34% (n = 2,000). AID 743280, 2014. shares compounds with HGIII-sPLA2 inh;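 active means mean inhibition across triplicates above the hit cutoff set in the earlier primary screen, cut at about 19% in these data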;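 further: 0% = enzyme with DMSO and 100% = DMSO wells lacking enzyme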
535nm interf: 535nm fluorescence optical interference, confirmation, artefact control for HGIII-sPLA2 inhibitor project, biochemical, QFRET. shares compounds with HGIII-sPLA2 inh. BODIPY FL product fluorescence interference. inhibition, % at 12.2 µM. actives 8.5% (n = 2,000). AID 743282, 2014;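 active means average inhibition above the solvent-only control mean plus 3 SD, cut at about 6% in these data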;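 further: 0% = DMSO with substrate plus product and 100% = DMSO with substrate alone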
BODIPY interf DR: 535nm fluorescence optical interference, dose response, artefact control for HGIII-sPLA2 inhibitor project, biochemical, QFRET; shares compounds with HGIII-sPLA2 inh; BODIPY FL product fluorescence interference, cell-free; IC50, µM; 240 tested, under 10 active; AID 743455, 2014;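 active means IC50 at or below 10 µM; inactive means IC50 above 10 µM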
Starred values were filed as active, the others as inactive; x = no result given. Rows were chosen to be rich in hits. Some 2.7% of all compounds tested hit in one or more screens of this group.

SMILES | ARFGAP1 inhibitor | ASAP1 inh | HGIII-sPLA2 inh | bovine MsrA act | MsrA inh | NR1D1 modulator | sPLA2 confirm | 535nm interf | others
Cc1ccc2nc(-c3ccccn3)c(Nc3ccccc3C)n2c1 | 13.8 | 7.6 | 26.5* | -2.9 | -0.1 | -4.1 | 23.6* | -17.7
O=C(Nc1cccc(C(F)(F)F)c1)OCCCN1CCC2(CCC(c3ccccc3)CC2)C1=O (stereo not drawn) | x | x | 1.5 | x | x | -2.5 | x | x
CCN(CC)C(=O)CC[C@H]1CC[C@]2(CCCN(C(=O)c3ccc4ccccc4n3)C2)O1 | x | x | 7.2 | x | x | -3.5 | x | x
O=C(Nc1cc2c(cc1Cl)-c1ccc([N+](=O)[O-])cc1C2=NO)C(F)(F)F | x | x | x | -4.7 | x | x | x | x
O=[N+]([O-])c1ccc(O)c(N=Cc2sc3ccccc3c2O)c1 | 3.8 | 9.9 | 26.0* | -4.7 | 1.0 | 20.8 | 35.9* | 4.2 | BODIPY interf DR=>122
S=C(NCCCN1CCOCC1)Nc1cccc(Cl)c1 | 1.4 | -3.1 | 2.8 | -9.1 | 1.1 | -6.7 | x | x
Fc1cnc(N2CCN(c3ccccc3)CC2)nc1N1CCN(c2ccccc2)CC1 | -7.4 | 1.5 | 21.3* | -2.9 | -0.3 | -1.8 | -0.7 | -6.5
CCOC(=O)[C@H]1[C@H]2COc3cc(OC)ccc3[C@@H]2N2C(=O)c3cc(OC)c(OC)cc3NC(=O)[C@@]12C | 3.6 | 9.9 | 21.5* | -0.5 | -0.1 | 3.6 | 8.1 | -15.1
O=C1[C@@H](CCc2ccccc2)[C@@H]2c3ccccc3C=NN2[C@@H]2c3ccccc3C=NN12 | x | x | 0.7 | x | x | 5.0 | x | x
NC(c1csc(Nc2ccc(C(=O)NCCCO)cn2)n1)C1CCCCC1 (stereo not drawn) | -4.6 | -7.6 | 22.7* | -4.3 | 1.8 | -9.9 | 7.3 | -18.6
CCOc1nc(-c2ccc(Cl)cc2)nc2ccccc12 | 16.1 | 5.4 | 25.1* | 3.2 | -0.6 | -2.2 | -2.4 | 1.3
CC(=O)c1ccc(Nc2nc(C(N)C(C)C)cs2)cc1 (stereo not drawn) | 7.6 | -21.8 | 13.7 | -2.7 | 4.0 | -2.8 | x | x
Cc1cccc(OCCN2C(=O)C(=O)c3cc(C)ccc32)c1 | -9.5 | -4.6 | 23.9* | -1.7 | 1.8 | 3.4 | 21.3* | -1.3
O=S(=O)(Cc1ccc(Cl)cc1)N1CCCC1 | 3.9 | -0.2 | 20.6* | -2.3 | 0.9 | -3.9 | 5.1 | -8.0
Cc1ccc(C(=O)NC(=S)/C=C2\N(C)c3ccccc3C2(C)C)cc1 | -16.4 | 5.8 | 29.6* | -14.3 | 2.7 | 0.8 | 44.9* | 1.6 | BODIPY interf DR=>122
Cc1cccc(N(Cc2cc3ccc(C)cc3[nH]c2=O)S(=O)(=O)c2ccccc2)c1 | 12.3 | -11.2 | -4.0 | -1.7 | 0.5 | 21.2 | x | x
COc1ccc2c(c1)CNC2CS(=O)(=O)NCCc1ccccc1 (stereo not drawn) | x | x | 0.3 | x | x | 4.6 | x | x
Cc1ccc(NC(=S)NNC(=O)c2nn(C)c(C)c2Cl)cc1 | -1.0 | 0.1 | 38.1* | -1.2 | -0.1 | -0.8 | 48.1* | 0.5 | BODIPY interf DR=>122
CCOC(=O)[C@@]12CN(C(=O)OC(C)(C)C)CC=C1N(Cc1ccc(OC)cc1)C(=O)[C@H]2CC(=O)N1CCSCC1 | x | x | 0.4 | x | x | 1.8 | x | x
C=CCn1cnc2c(c1=O)c1nc3ccccc3nc1n2/N=C/c1cccc(OC)c1 | -0.5 | -4.7 | -0.2 | -0.7 | -1.6 | 2.1 | x | x
Cc1ccc(C(=O)Nc2sc(C)c(C)c2C(=O)c2ccccc2)cc1 | 8.3 | -7.0 | 23.3* | -1.0 | 0.6 | -1.7 | -4.3 | -6.0
COc1ccc(-c2noc(C3CCCN(C(=O)Nc4cc(C)cc(C)c4)C3)n2)cc1 (stereo not drawn) | x | x | -8.3 | x | x | -2.6 | x | x
C=CCNC(=S)NNc1nc2c(c(=O)[nH]1)C1(CCCCC1)Cc1ccccc1-2 | 2.8 | 4.4 | 25.3* | -11.9 | -0.7 | 0.8 | 29.3* | 2.1 | BODIPY interf DR=>122
COC(=O)[C@]12C[C@H](CC(=O)N3CCCC3)C(=O)N(Cc3ccc(Cl)cc3Cl)C1=C[C@H](COCc1ccccc1)O[C@@H]2C | x | x | -9.2 | x | x | 3.1 | x | x
COC(=O)c1ccc(S(=O)(=O)N2CCC(NC(=O)Cc3ccccc3)CC2)cc1 | x | x | -5.4 | x | x | 1.3 | x | x
SMILES | ARFGAP1 inhibitor | ASAP1 inh | HGIII-sPLA2 inh | bovine MsrA act | MsrA inh | NR1D1 modulator | sPLA2 confirm | 535nm interf | others
CCN(CC)S(=O)(=O)c1ccc(Cl)c(NC(=O)COc2ccc3c(C)cc(=O)oc3c2)c1 | 12.9 | 6.8 | 20.6* | -7.6 | 0.7 | 3.0 | -2.0 | -11.7
Cc1c(C(=O)NNC(=S)NCc2ccc(Cl)cc2)oc2ccccc12 | 5.5 | 3.7 | 24.2* | -3.0 | 0.8 | 0.1 | 14.2 | 15.9*
CC(=O)Nc1ccc(NC(=O)CSc2ccc(-c3cccnc3)nn2)cc1 | -3.4 | 4.7 | 4.4 | -5.5 | 0.5 | 2.6 | x | x
CCN(CC)c1ccc(-c2nc3cnccn3c2NC2CCCC2)cc1 | 0.5 | -13.5 | 21.2* | -12.8 | -0.6 | 6.1 | 27.0* | -11.9
CCN(CC)c1ccc(N=Nc2nn(C)c(C)c2[N+](=O)[O-])cc1 | 6.8 | -7.4 | 22.7* | -3.0 | 0.5 | 5.3 | 39.3* | 4.1 | BODIPY interf DR=>122
CC(C)c1ccc(NC(=O)Nc2nc(C(N)CCc3ccccc3)cs2)cc1 (stereo not drawn) | 11.7 | 2.9 | 21.4* | 3.0 | 0.9 | -0.6 | 17.0 | -10.3
CN1c2ccccc2Sc2cc(N)ccc21 | -2.5 | -4.2 | 21.4* | -8.1 | 1.2 | 4.8 | 35.8* | 10.5*
CC12CCC(C(=O)NCCCN3CCOCC3)(C(Br)C1=O)C2(C)C (stereo not drawn) | -3.0 | 2.7 | 20.9* | 1.4 | -0.2 | -3.8 | 1.1 | -0.9
CCOC(=O)CC[C@H]1CC[C@]2(CCCN(C(=O)c3cccnc3)C2)O1 | x | x | -2.3 | x | x | -2.7 | x | x
O=C(N/N=C/c1c(O)ccc2ccccc12)c1ccc(CO)nc1 | 9.0 | 7.0 | 25.2* | -2.3 | 1.5 | -5.2 | 12.3 | -5.7
CN(C(=O)COC(=O)c1cc(-c2ccccc2Cl)nc2ccccc12)C1CCS(=O)(=O)C1 (stereo not drawn) | 4.4 | 1.5 | -9.2 | -8.0 | -0.8 | -3.5 | x | x
O=C(NNC(=S)NC(=O)c1ccccc1[N+](=O)[O-])c1ccccc1Cl | -5.0 | -2.0 | 36.0* | -1.0 | 2.0 | -0.9 | 31.0* | -1.1 | BODIPY interf DR=>122
